DNMT1 inh: DNMT1 (human) enzyme inhibition. inhibition (reported as % activation of signal), % at 10 µM. 0.83% of 360,000 active. P26358. DNMT1 molecular beacon, Hinp1I cleavage, fluorescence; in the data active means inhibition above about 50%
Scp1 inh: inhibitors of human Scp-1 phosphatase | Q9GZU7 | Recombinant Scp1, phosphopeptide, malachite green phosphate absorbance | inhibition, % at 20 µM | 0.88% of 340,000 active | AID 493091;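 active means inhibition above about 50% at 20 µM, limit read from the data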
Target sequence (Q9GZU7 76-261 limits assumed): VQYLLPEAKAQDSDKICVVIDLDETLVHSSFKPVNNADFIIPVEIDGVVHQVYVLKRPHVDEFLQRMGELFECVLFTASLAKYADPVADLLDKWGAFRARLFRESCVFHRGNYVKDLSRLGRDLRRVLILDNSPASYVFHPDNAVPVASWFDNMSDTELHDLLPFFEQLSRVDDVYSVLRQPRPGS
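Test system: SCP-1 catalytic domain; Buffer or medium: Acidic Tris acetate buffer with magnesium and detergent; Also added: Phosphorylated 17-residue peptide substrate; Compound: single 20 µM dose, 1% DMSO; Schedule: enzyme reaction 45 min at room temperature, colour 5 min, stabilisation 30 min; Signal: Phosphate-binding colour reagent, absorbance read at 630 nm.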
HKDC1 inhibitor: HKDC1 (human) hexokinase inhibition. recombinant HKDC1, G6PDH/diaphorase resazurin coupled fluorescence. Q2TB90. inhibition, % at 20 µM. 0.16% of 340,000 active. AID 493160;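 active means inhibition above about 35% when tested at 20 µM, limit read from the data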
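Assay system: recombinant HKDC1 hexokinase; detection: coupled resazurin fluorescence, excitation 525 nm, emission 613 nm; benchmarks: DMSO-plus-enzyme-mix negative control, buffer-substituted positive control; compound dosing: single 20 µM dose; schedule: 90 min at room temperature in dark; also added: glucose plus 1 mM ATP as hexokinase substrates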
SUMO1-SIM PPI: SUMO1-SIM interaction modulation; P63165; SUMO1 binding to a labelled peptide, TR-FRET, 1 h; inhibition, % at 20 µM; 0.33% of 360,000 active; in the data active means inhibition above about 37%
Target sequence (P63165 whole entry, looked up): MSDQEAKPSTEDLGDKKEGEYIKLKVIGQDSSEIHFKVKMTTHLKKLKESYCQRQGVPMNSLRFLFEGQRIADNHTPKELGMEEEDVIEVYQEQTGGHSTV
LMPTP inh: LMPTP (human) inhibition; recombinant LMPTP-A, OMFP fluorogenic substrate, fluorescence intensity; inhibition, % at 20 µM; 0.22% of 360,000 active;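 active means compounds that cut the enzyme signal by at least half of the control window in the single-dose screen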
Target sequence (P24666 whole entry, looked up): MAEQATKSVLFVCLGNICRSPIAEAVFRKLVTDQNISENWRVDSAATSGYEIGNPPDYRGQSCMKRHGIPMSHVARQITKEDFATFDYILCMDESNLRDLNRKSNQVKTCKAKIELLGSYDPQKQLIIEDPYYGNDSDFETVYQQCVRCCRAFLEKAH
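Buffer or medium: Bis-Tris pH 6.0, DTT, detergent; Assay system: LMPTP-A enzyme; Quantity: 0.625 nM enzyme; Detection: endpoint fluorescence intensity; Times: 50 min dark incubation at room temperature; Controls: substrate-only low control, DMSO enzyme-plus-substrate high control; Doses: single 20 µM dose; Read-out: percent inhibition versus substrate-only and uninhibited controls; Reagent: 400 µM OMFP.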
STEP block: STEP (human) phosphatase inhibition; recombinant STEP, OMFP fluorogenic substrate, fluorescence; inhibition, % at 20 µM; 0.25% of 360,000 active; AID 588621;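 active means inhibition at 20 µM, scaled per plate between control wells, above about 37%, limit read from the data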
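Also added – OMFP at 25 µM · Test system – STEP tyrosine phosphatase · Technique – FITC-channel fluorescence of OMFP product · Schedule – 20 min at room temperature, dark · Evaluation – control-normalized % inhibition with plate pattern correction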
Scp1 confirm: confirmation of human Scp-1 phosphatase inhibitors; shares compounds with Scp1 inh; recombinant SCP-1 catalytic domain, phosphate release, malachite green absorbance; inhibition, % at 20 µM; 61% of 2,500 active; AID 540281
Scp-1 MG ctr: colorimetric interference in Scp-1 counter-screen; Colorimetric interference counterscreen, malachite green absorbance 630 nm; shares compounds with Scp1 inh; 2,500 tested, under 10 active; apparent inhibition (interference), % at 20 µM; AID 540313;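 further: compounds added after enzyme reaction finished so only phosphate colour detection is probed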
Scp1 DSF: validation of human Scp-1 inhibitors by thermal shift binding; shares compounds with Scp1 inh; AID 540329; thermal shift relative to vanadate control, % at 40 µM; Recombinant SCP1, Sypro Orange thermal shift Tm; 25% of 1,500 active;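 active means substances whose mean melting-temperature shift, as a percentage of the reference inhibitor's shift, reaches about 5.3%, limit read from the data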
Large screens that a line does not name were inactive (follow-up assays come after a bar, where shown). Most compounds without a hit are left out; they make up all but 1.8% or so of the library.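 How the source made its calls, unless noted: active means inhibition of at least 30% at 20 µM; inactive means the rest.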

O=C1NC[C@@H](CCCCN2C[C@H](Cc3ccccc3)N(CCC3CCCCC3)C(=O)C2=O)N(CC2CCCCC2)C1=O	none (no result: DNMT1 inh, Scp1 inh, HKDC1 inhibitor, STEP block)
CCN1C(=O)[C@H]2[C@H]3CN=C(SCC4CC4)N3[C@@](Cc3ccccc3)(C(=O)OC)[C@H]2C1=O	Scp1 inh 82 | Scp1 confirm 96 | Scp-1 MG ctr inactive | Scp1 DSF inactive
Cc1ccc(CNC(=O)Cn2ccc(NC(=O)OCc3ccccc3)nc2=O)o1	none | Scp1 confirm inactive | Scp-1 MG ctr inactive
CCN(CC)S(=O)(=O)c1cc(NC(=O)C2CC(=O)N(Cc3ccccc3)C2)ccc1Cl (centres undefined)	none | Scp1 confirm inactive | Scp-1 MG ctr inactive
O=C(CCN1C(=O)/C(=C/c2ccc(F)cc2)SC1=S)Nc1cc([N+](=O)[O-])ccc1O	Scp1 inh 64 | Scp1 confirm 50 | Scp-1 MG ctr inactive | Scp1 DSF 7.2
COc1ccc(/C=N/NC(=O)c2ccc(O)cc2O)cc1CSc1ccccn1	Scp1 inh 57 | Scp1 confirm 64 | Scp-1 MG ctr inactive | Scp1 DSF inactive
COc1cccc(OCCOc2ccc(/C=C3/SC(=S)NC3=O)cc2)c1	Scp1 inh 56 | Scp1 confirm inactive | Scp-1 MG ctr inactive
CCCCNC(=O)c1nc(-c2cccnc2)oc1-c1ccc(OC(F)(F)F)cc1	none (no result: DNMT1 inh, Scp1 inh, HKDC1 inhibitor, STEP block)
COc1ccc(NS(=O)(=O)c2cc(C(=O)NNC(=O)c3ccncc3)ccc2OC)c(OC)c1	none
CCN1C(=NCC2CC2)N[C@@H](c2cccc(C(F)(F)F)c2)C(C(=O)OC)=C1C	Scp1 inh 50 | Scp1 confirm inactive | Scp-1 MG ctr inactive
CC(=O)c1ccc2c(c1)C1C=CCC1C(c1ccc(S(=O)(=O)N3CCOCC3)cc1)N2 (centres undefined)	none
COc1ccc(Br)cc1/C=C(\C(=O)O)c1ccc(S(=O)(=O)N2CCCC2)s1	Scp1 inh 67 | Scp1 confirm 60 | Scp-1 MG ctr inactive | Scp1 DSF 6.3
Cc1cc2nc(-c3ccc(Cl)cc3)c(CC3CCCCC3)n2c(C)c1Br	none (no result: DNMT1 inh, Scp1 inh, HKDC1 inhibitor, STEP block)
Cc1ccc(/C=N/Nc2nnc(Cl)c3ccccc23)cc1	none
C[n+]1cn(/N=C/c2ccccc2)c2ccccc21	Scp1 inh 113 | Scp1 confirm inactive | Scp-1 MG ctr inactive
O=C(NC(=O)c1ccccc1O)c1ccc(C(F)(F)F)cc1	Scp1 inh 83 | Scp1 confirm 68 | Scp-1 MG ctr inactive | Scp1 DSF inactive
NC(=O)CC1(c2ccccc2)CCCCC1	none (no result: Scp1 inh, HKDC1 inhibitor)
COc1ccc(S(=O)(=O)N2CC(C)N(C(=O)N(C)C)C2C(C)C)cc1 (centres undefined)	none
Cn1c(NNC(=O)c2cccc3ccccc23)cc(=O)n(C)c1=O	none | Scp1 confirm inactive | Scp-1 MG ctr inactive
CCc1ccccc1NC(=O)CCS(=O)(=O)c1ccc(OC)cc1	Scp1 inh 55 | Scp1 confirm 48 | Scp-1 MG ctr inactive | Scp1 DSF inactive
COc1cc(NC(=O)c2ccc3c(c2)C(=O)N(CCC(C)C)C3=O)c(C(=O)O)cc1OC	Scp1 inh 72, STEP block 61 | Scp1 confirm 60 | Scp-1 MG ctr inactive | Scp1 DSF 6.1
CCCc1ccc(C(=O)NNC(=O)c2ccc(Br)cc2)cc1	Scp1 inh 94 | Scp1 confirm 81 | Scp-1 MG ctr inactive | Scp1 DSF inactive
COc1cc(NCCCn2ccc(NC(=O)OCc3ccccc3)nc2=O)cc(OC)c1OC	none | Scp1 confirm inactive | Scp-1 MG ctr inactive
Cc1ccc(S(=O)(=O)N2Cc3ccccc3CC2C(N)=O)cc1 (centres undefined)	none (no result: Scp1 inh, HKDC1 inhibitor)
CC(=O)Nc1ccc(S(=O)(=O)N(C)CC(=O)OCC(=O)N2CCN(C(=O)c3ccco3)CC2)cc1	Scp1 inh 74 | Scp1 confirm 71 | Scp-1 MG ctr inactive | Scp1 DSF inactive
